Tested on: MS2 coat protein
Test: apparent Kd, MS2 coat protein; higher = weaker binding; RNA-MaP array; FMN 200 µM where present
Procedure, shortened: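 On Illumina sequencing-chip clusters, designs were transcribed by stalled E. coli RNA polymerase and titrated with SNAP-549-labelled MS2 coat protein (0.7 or 1.5 nM, doubling to 3 µM), without and then with constant ligand, in 100 mM Tris-HCl pH 7.5, 80 mM KCl, 4 mM MgCl2, BSA, DTT, yeast tRNA and Tween-20. Apparent Kd is the median of filtered per-cluster curve fits to green signal normalised to red-channel RNA signal and control-cluster median Fmax.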

[1] = designed as: OFF switch for flavin mononucleotide, no ligand
[2] = ligand present: flavin mononucleotide, designed as: OFF switch for flavin mononucleotide
[3] = designed as: ON switch for flavin mononucleotide, no ligand
[4] = ligand present: flavin mononucleotide, designed as: ON switch for flavin mononucleotide

Row | Sequence | apparent Kd [1] | apparent Kd [2] | apparent Kd [3] | apparent Kd [4]
1 | GAUGGACAUGAGGAUCACCCAUGUAAGGAUAUUGAUUGUGGCUAUAAAUGGUUACGGUCGAGAAGGUACUCGUC | 82.2 nM | 78.8 nM |  | 
2 | ACUUGUUAGUAGAAGGUAGUUAUUAUAUUAAUCAUGUAUACAUGAGGAUCACCCAUGUUGAUUUCUAAGGAUAUACAUCGAUAG | 81.4 nM | 59 nM |  | 
3 | AAGACGUGGGAAGGAUAUCUGGAAUAUCGGUCGAGAGAAGGUCCCUCGACAUGAGGAUCACCCAUGUAACGCGGUCUACCGUGU |  |  | 596 nM | 494 nM
4 | CGAGAUCUUGAGAAGGCAUAAUAUAUAAUACCACAUGUUUACAUGAGGAUCACCCAUGUUACCUAUGAGGAUAUCAGGAUUUCG | 18.5 nM | 16.1 nM |  | 
5 | UUGUUAUAUGUAGGAUAUGCGUAUUAUUAUUAGGCAGAAGGACAUGAGGAUCACCCAUGUAUGUUGUUGUUAUAUAUUAUAUAU | 28.4 nM | 29.6 nM |  | 
6 | GGAUUUUACUAGUUUUCUAAACAUGAGGAUCACCCAUGUUUUUAGGAUAUCAGCGUGAAACACGCUGAGAAGGAAGAACAAUCC | 15.7 nM | 18.2 nM |  | 
7 | AGCUAGUCAGGAUAUACGAACAUGUCAAAAGACGAGAACGGACAUGAGGAUCACCCAUGUAGAAGGGACUAGCA | 55 nM | 325 nM |  | 
8 | UAUAUAAUUAAGAGCUGGAAUAAAACAUGAGGAUCACCCAUGUAGGAUAUCAGCACGAUAAGUGCUGAGAAGGACAACCAGCUC | 15.8 nM | 16.9 nM |  | 
9 | UGUACCGUUGGAACGCGUCGAGUACAUGAGGAUCACCCAUGUCAGGAUAUGUGGCGGAAGGUAGCACAGAAGGGACAUAGAAAA | 30.1 nM | 86.7 nM |  | 
10 | AUAGCAUACCGAGGAUAUUCAUAUAAUAAAUAAACAUGAGGAUCACCCAUGUGGCGAAAGCCUAGGGAGAAGGCGGAAUGCUAU |  |  | 204 nM | 24.1 nM
11 | GCCAUCGCAUGAGGAUAUGCUCCGGUUUCCGGAGCAGAAGGCAUGUAAUAAAACAUGAGGAUCACCCAUGUAGUUAAGAUGGCA |  |  | 7.94 nM | 6 nM
12 | CGCGAACAUGAGGAUCACCCAUGUGGGUGGAACGUAGGAUAUACGUAGGUCUUUAAUACAGUAGAAGGACGUUCGC |  |  | 264 nM | 118 nM
13 | AACAGUACAGGAUAUACAUGAGGAUCACCCAUGUGAGAAACCACUGGCGUACCAGAAAGUAGAAGGGUACUGGA | 79.7 nM | 97.8 nM |  | 
14 | AAAGCAACAUGAGGAUCACCCAUGUAGGAUAUCGCUAUUGUAAUCAUGAAACAUGAUUACAAUAGCGAGAAGGACAUAUGCUCC | 6.61 nM | 11.2 nM |  | 
15 | AAUUGGAUCCAGAAGGCAUGGACGACCCGUCACAUUAACAUGAGGAUCACCCAUGUAAAAAUACAUGAGGAUAUGGAUCCUAAA |  |  | 41.3 nM | 7.43 nM
16 | AAAAAAAAGCCCAAGGAUAUCCGGAUGAAGACAUGAGGAUCACCCAUGUGAAAAAAAAAAUAUGAGGAGAAGGUGGGAAAAAAAAA |  |  | 83.6 nM | 61.6 nM
17 | AUCCGACAUGAGGAUCACCCAUGUCAGGAUAUGGACUGACAUCGAAAGGAUGGCAGAACCAGAAGGGACUGGGC | 29.9 nM | 56.2 nM |  | 
18 | UAUGGUUAAGUCAGGAUAUACUAAUAGAAAUCUGUGUAGAAGGGACAUGAGGAUCACCCAUGUAUGGUAGUGUU | 68.7 nM | 75.1 nM |  | 
19 | ACAUGAUCAGGAUAUACAUGAGGAUCACCCAUGUAAAUCAAAAAAAAACUUUCUUUAUGUAGAAGGGAUCUUGU | 14.4 nM | 15.5 nM |  | 
20 | GAUUGAGAGCAGGAUAUCAUAGAAAUGUAUGAAUGAGAAGGGCUCACAUGAGGAUCACCCAUGUGGUCCUAGAU | 27.2 nM | 171 nM |  | 
21 | GGAGGGCCUCGAGGAUAUCGCUGCGGUCGUCUGACAUGAGGAUCACCCAUGUGAGAAGGCGAGGCUACUGACUAUGCCCGUUAU | 27.9 nM | 275 nM |  | 
22 | AAUUGGAUGCAGAAGGCAUGGACGACUCGUCAAAUUAACAUGAGGAUCACCCAUGUCAAAAGACAUGAGGAUAUGCAUCCUAAA |  |  | 189 nM | 12.6 nM
23 | GCAGCUCCUGACAUGAGGAUCACCCAUGUUUAAUUAUUAAAUCAGGAUAUCCUUUCGAAACGAAAGGAGAAGGGAUAAGCUGCU |  |  | 4.81 nM | 4.94 nM
24 | AUCAGUUCGUCAGGAUAUACGUCACUGCGUCAGCAGUGUGGUAAGAUCACAUGAGGAUCACCCAUGUAGAAGGGACGAGCUGAU | 14 nM | 214 nM |  | 

Row | Sequence | apparent Kd [1] | apparent Kd [2] | apparent Kd [3] | apparent Kd [4]
25 | AUAAAUAUAGCGAUAUGAUCGAGAGAUCAUGUCGCUAAUGUUAGAAGGACAUGAGGAUCACCCAUGUAGGAUAUGGGAGUAUGA |  |  | 197 nM | 86 nM
26 | UGAGAUCAUGUAGGAUAUGCAUGGCGAAGCUACGCAGAAGGACAUGAGGAUCACCCAUGUUAUAGCUACCCAGUUCGGUGGCAA | 44.4 nM | 86.7 nM |  | 
27 | GGUCGUCUCAUUAACAUGAGGAUCACCCAUGUCAAAAGACAUGAGGAUAUGGAUCCUAAUUGGAUCCAGAAGGCAUGGACGACC |  |  | 1110 nM | 60.4 nM
28 | UAGAUGGGAGGAUAUGCGUAGAUACGGAUUCGUGUGGUGCUACAUGAGGAUCACCCAUGUAGAAGGCCCGUCUU | 12.8 nM | 18.6 nM |  | 
29 | GCGUGGUUCUAGAAGGUGCUAGCGAUAAGCUAGCAAGGAUAUAGACAUGAGGAUCACCCAUGUCUUAGUGAAAUGGACACACGC |  | 5.09 nM |  | 
30 | GCCAUCGUAUGAGGAUAUGGCGCCGAAACGGUGCCAGAAGGCAUGUCAAUAGACAUGAGGAUCACCCAUGUGUUAUCGAUGGCA |  |  | 134 nM | 11.9 nM
31 | UGAUAGGACAGAGGAUAUACAGAUAGGAUCUACUAUCAAACAAUCCUGACAUGAGGAUCACCCAUGUAGAAGGCUGUCCUAUCU | 22.5 nM | 86.5 nM |  | 
32 | AAAUAAAGGAUUAAGGAUAUAUCACAUGAAACAUGAGGAUCACCCAUGUAAUAAUAUAAAGGGUGAUAGAAGGUAGUUUAUAAAUA |  |  | 415 nM | 440 nM
33 | GUUAUUGACAAGAAGGCAAACAUGAGGAUCACCCAUGUUCUACAUGGAUAUUGAGGAUAUUGCCAAUACAUGAGGAUCACCCAG | 63 nM | 68.8 nM |  | 
34 | GCAAAGCCUGACAUGAGGAUCACCCAUGUUAGAUUGUUAUGUCAGGAUAUUGUCUAGAAACUAGACAAGAAGGGAUGCUUUGCA |  |  | 463 nM | 27.3 nM
35 | GUAGAGUAAGGAUAUACAGAAUAGGAUAGAAUGGUUAGAAUGUAGAAGGUACAUGAGGAUCACCCAUGUAAUGU | 19.7 nM | 18.4 nM |  | 
36 | AGCGUCGGCACAGGAUAUGAGAUGCCGGCAGACAUGAGGAUCACCCAUGUAAGCGAACCAGGCAGUCAGAAGGGUGAUCGACAA |  |  | 56.3 nM | 21.7 nM
37 | AAGAAACAUGAGGAUCACCCAUGUGAGGAUAUGAAAAAGAAAAGAAAAGAAAGAAGAAUCAGAAGGCACAAAGG | 30.8 nM | 45.1 nM |  | 
38 | ACUAGAUGAGGAUAUGCAUAUUUUCGUGUUCUUCUAGAUUAACAUGAGGAUCACCCAUGUAGAAGGCGUCAUUU | 15.7 nM | 18.4 nM |  | 
39 | GUCAUCACAUGAGGAUAUGCUCGGGUUUCCCGAGCAGAAGGCAUGGCAUACAUGAGGAUCACCCAUGUUGACAUUAAGAUUGUA |  |  | 10.3 nM | 6.73 nM
40 | UCCACUGCUGAGAAGGGAUCCGUGUGGUUCGAAUCAGGAUAUCGAUACAGUGCAGCAUGAGGACAUGAGGAUCACCCAUGUAUC |  |  | 13.2 nM | 11.3 nM
41 | GUAGCUAUCGGAGGAUAUUCAUAAAACAUGAGGAUCACCCAUGUUAAAUUGGGAGAAGGCCGAUAGCUACAAGAGCGAAAGCUC |  |  | 5.85 nM | 4.76 nM
42 | UGUUGUUCAGGAUAUGGUGUGUUCUACAUGAGGAUCACCCAUGUGGGUCCUGGUUUGGCGUCAGAAGGGAAUGUUG | 750 nM | 746 nM |  | 
43 | UAAUCGUUGCAGAAGGUUAUUAUUAUAACGUGACACUUAACAUGAGGAUCACCCAUGUUUUUGAUGAAGGAUAUGCAACGGUAG | 8.04 nM | 7.71 nM |  | 
44 | AAAUUGGUAGAGGAUAUCGGAUAGGAUUUACUGCGAGAAGGCUGCACAUGAGGAUCACCCAUGUUCUGUUGCGA | 25.1 nM | 26 nM |  | 
45 | UUAUGUCGCGUAGGAUAUCAUUAGAGUUGUAAUUUAAUUGUAAUUUCGAUAUGAGAAGGACGUACACAUGAGGAUCACCCAUGU | 17.2 nM | 15.3 nM |  | 
46 | GUAGUACAUGAGGAUCACCCAUGUGUGGGCGCAUGAGGAUAUGUCCGUACCUGGCGUACGAUAGAAGGCAUGGUGC |  |  | 52.8 nM | 29.3 nM
47 | ACGGAACAUGAGGAUCACCCAUGUAUCCGAAAUAUGGACUCACAGGAUAUCCAGAGUUGCCAAUCGGAGAAGGGUGACUCCAGA |  |  | 12.8 nM | 9.91 nM
48 | CCUCUACAUGAGGAUCACCCAUGUGAGGAUAUGCGAGGCGCGCUCGAUGAGCGCGCCGGUAGAAGGCAUGUGGU | 23.2 nM | 49.9 nM |  | 

Source: the EternaBench riboswitch data
